hERG rescue: hERG (human) protection from proarrhythmic block; CHO-hERG, FluxOR thallium flux, dofetilide IC70 present; activation (rescue from dofetilide block), less the hit threshold, % at 10 µM; actives 0.51% (n = 310,000); AID 1511;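 active = activation above the mean of controls blocked by dofetilide plus 5 SD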;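 also: thallium influx through hERG after potassium depolarization seen as dye fluorescence rise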
KCNQ1 block: inhibitors of human KCNQ1 potassium channel | CHO-K1 KCNQ1, FluxOR thallium flux fluorescence; active compounds read high | actives 1.3% (n = 310,000) | B-score at 10 µM | P51787;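 active = compounds whose thallium flux B-score, printed positive for inhibition, exceeds three library SD while starting fluorescence stays within three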;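 also: channel opened by potassium depolarization with thallium stimulus after 20 min compound exposure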
KCNQ1 act: potentiates or activates the human KCNQ1 potassium channel. P51787. CHO-K1 KCNQ1, thallium flux FluxOR fluorescence; active compounds read high. B-score at 10 µM. actives 0.35% (n = 310,000);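 active = fluorescence ratio B-score, a plate-corrected score, at least three library SD, with initial intensity B-score within 5 SD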
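System: Stable KCNQ1 CHO-K1 line | Incubation: 90 min dye loading and 20 min compound exposure, both at room temperature | Measure: Ratio B score | Medium: Assay buffer for compound exposure, DMSO matched across wells | Compound dosing: Single-concentration screen | Probe or stimulus: K+/Tl+ depolarizing stimulus | Measured by: Kinetic FluxOR fluorescence, 10 s baseline plus 110 s post-stimulus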
KCNK9 inh: blocks the human KCNK9 two-pore domain potassium channel; Q9NPC2; actives 1.2% (n = 310,000); HEK293 KCNK9, FluxOR thallium flux fluorescence; active compounds read low; B-score at 10 µM;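 active = ratio B-score over 3 SD below the library mean, with starting fluorescence within 5 SD of its mean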;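 also: negative B-score means less thallium flux so channel inhibition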
KCNK3 block: human KCNK3 channel inhibition, primary screen; O14649; CHO-KCNK3 thallium flux, FluxOR fluorescence; active compounds read low; B-score at 10 µM; actives 0.84% (n = 340,000); AID 602410;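 active = B-score under library mean minus 4 SD, starting fluorescence ratio at most library mean plus 5 SD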;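 also: more negative B-score means stronger inhibition of thallium flux through KCNK3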
KCNQ1 block val: confirmation of human KCNQ1 potassium channel inhibitors | shares compounds with KCNQ1 block | KCNQ1 cell line, FluxOR thallium flux fluorescence | inhibition, % at 10 µM | actives 93% (n = 1,600) | AID 588353;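 active = primary screen active, with duplicate mean exceeding buffer control mean plus 3 SD of buffer wells, cut at about 28% in these data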;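 also: 0% = buffer control ratio and 100% = XE991 inhibitor control ratio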
CHO KCNQ1 ctr: KCNQ1 inhibitor counter-screen hit in parental CHO cells | fluorescence ratio (Tl flux) at 10 µM | parental CHO-K1, FluxOR thallium flux fluorescence ratio; active compounds read low; zero means no signal rise above baseline | shares compounds with KCNQ1 block | actives 21% (n = 1,600);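 active = mean of duplicate thallium-flux fluorescence ratios in parental host cells more than 5 SD below the buffer control mean, cut at about 0.38 in these data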;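 also: ratio is peak minus minimum fluorescence divided by baseline fluorescence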
KCNQ1 ephys val: confirmation of human KCNQ1 potassium channel inhibitors by electrophysiology; shares compounds with KCNQ1 block; KCNQ1-CHO cells, automated patch clamp current; calls only at 10 µM; actives 20% (n = 490); AID 624120;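 active = KCNQ1 current drop exceeding 3 SD of negative control wells, seen in both duplicate runs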;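 also: steady state current during a 2 s step from -80 to +40 mV; negative values mean current inhibition and positive values mean potentiation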
KCNQ2 inh: selectivity of KCNQ1 inhibitors: inhibition of rat KCNQ2 channel | AID 651746 | actives 71% (n = 1,600) | inhibition, % at 10 µM | KCNQ2 cells, FluxOR thallium flux fluorescence | shares compounds with KCNQ1 block;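 active = mean percent inhibition of the KCNQ2 thallium signal more than 5 SD above the buffer-only control wells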;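 also: KCNQ2 expressed in CHO cells; 0% = buffer control wells and 100% = XE-991 inhibitor control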
KCNQ1-KCNE1 inh: KCNQ1 inhibitor that also blocks human KCNQ1/KCNE1 channel. inhibition, % at 10 µM. KCNQ1/KCNE1 cells, FluxOR thallium flux fluorescence. shares compounds with KCNQ1 block. actives 77% (n = 1,600);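 active = mean percent inhibition of duplicate wells above the buffer-only control mean plus 3 SD of those controls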;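 also: 0% = buffer only wells and 100% = XE-991 inhibitor control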
Target sequence (P51787 whole entry, looked up): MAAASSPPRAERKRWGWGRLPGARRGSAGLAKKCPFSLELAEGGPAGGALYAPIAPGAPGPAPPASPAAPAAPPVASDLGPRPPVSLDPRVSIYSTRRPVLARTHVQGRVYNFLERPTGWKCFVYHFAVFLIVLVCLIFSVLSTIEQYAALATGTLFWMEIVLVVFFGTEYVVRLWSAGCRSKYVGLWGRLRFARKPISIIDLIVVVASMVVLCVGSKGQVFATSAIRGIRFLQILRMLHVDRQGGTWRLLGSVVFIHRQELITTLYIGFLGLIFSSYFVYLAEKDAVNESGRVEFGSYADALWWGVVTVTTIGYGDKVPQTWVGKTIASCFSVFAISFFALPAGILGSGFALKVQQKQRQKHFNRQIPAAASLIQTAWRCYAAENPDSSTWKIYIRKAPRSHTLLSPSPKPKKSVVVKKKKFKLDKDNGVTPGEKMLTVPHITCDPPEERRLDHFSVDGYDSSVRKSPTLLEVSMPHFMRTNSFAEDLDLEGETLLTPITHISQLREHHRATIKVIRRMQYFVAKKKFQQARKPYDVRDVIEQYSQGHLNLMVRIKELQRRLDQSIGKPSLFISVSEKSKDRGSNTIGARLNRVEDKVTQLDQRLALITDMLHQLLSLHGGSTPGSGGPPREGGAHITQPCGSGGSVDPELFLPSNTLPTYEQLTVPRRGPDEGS
Numbers without * were called inactive; i = inactive; / = no result shown; + = active, no number. An excerpt weighted towards active compounds, which were near 3.1% of everything screened.

SMILES	hERG rescue	KCNQ1 block	KCNQ1 act	KCNK9 inh	KCNK3 block	KCNQ1 block val	CHO KCNQ1 ctr	KCNQ2 inh	KCNQ1-KCNE1 inh	others
CCCn1nc(C(=O)Nc2ccc3nc(N4CCOCC4)sc3c2)ccc1=O	/	/	/	/	i	/	/	/	/
COc1ccc(S(=O)(=O)N2CCCCCC2)cc1C(=O)NCCc1ccccc1	/	/	/	/	i	/	/	/	/
O=C(CCN1c2ccccc2Sc2ccccc21)Oc1ccccc1	-10.4	i	i	i	i	/	/	/	/
Cc1cccc(N2C(=O)c3cccc4c(N)ccc(c34)C2=O)c1	-51.3	23*	i	i	i	+	0.0085*	i	i
Cc1ccccc1NC(NC(=O)c1cccs1)C(Cl)(Cl)Cl (stereo not given)	-10.3	13*	i	i	i	120.5*	0.429	i	114.5%*	KCNQ1 ephys val=i
COC(=O)c1c(C)oc2ccc(N(C(=O)c3ccncc3)S(=O)(=O)c3ccc4ccccc4c3)cc12	-9.5	8*	i	i	i	136.5*	0.402	110.0%*	140.0%*
O=C(CSCc1ccccc1)NCCc1ccc(F)cc1	-6.0	i	i	i	i	/	/	/	/
Cc1c(C(=O)Nc2nnc(C(F)(F)F)s2)oc2ccccc12	-11.1	7*	i	i	i	69.0*	0.539	i	i
O=C1CSC(c2cn(-c3ccccc3)nc2-c2ccccc2)N1Cc1ccco1 (stereo not given)	-11.9	10*	i	i	i	134.0*	0.416	107.7%*	189.0%*	KCNQ1 ephys val=i
O=S(=O)(NCCNc1ncc(C(F)(F)F)cc1Cl)C(F)(F)F	-13.6	6*	i	i	i	39.5*	0.469	i	i
CS(=O)(=O)N(CC(=O)N1CCc2ccccc2C1)c1cccc([N+](=O)[O-])c1	-7.5	i	i	i	i	/	/	/	/
CCCCn1c(N)c(N(CC(C)C)C(=O)C2CCN(S(=O)(=O)c3ccc(Cl)cc3)CC2)c(=O)[nH]c1=O	-15.4	i	i	i	i	/	/	/	/
S=C(NCc1ccccc1)Nc1ccc(Oc2ccccc2)cc1	-3.7	7*	i	i	i	94.5*	0.434	73.7%*	49.0%*	KCNQ1 ephys val=i
CCN1C(=O)CC(N2CCC(c3nc4ccccc4[nH]3)CC2)C1=O (stereo not given)	-18.6	6*	i	i	i	31.5*	0.464	i	73.0%*
Nc1ccc(-c2c3ccc(=O)cc-3oc3cc(O)ccc23)cc1C(=O)O	-52.2	24*	i	i	i	+	0.0075*	i	i
COc1ccc(/C=N/NC(=O)c2[nH]c3ccc(C)cc3c2-c2ccccc2)c(C(=O)O)c1OC	-7.5	i	i	i	i	/	/	/	/
Cc1cccn2c(/C=N/OCc3cccc(F)c3)c(-c3ccc(Cl)cc3)nc12	-19.9	i	i	i	i	/	/	/	/
Cc1ccc(NC(=O)C(NC2CCCc3ccccc32)c2ccccc2)cc1Cl (stereo not given)	-6.9	6*	i	i	i	66.0*	0.362*	100.0%*	99.0%*
O=C(c1cc2ccccc2o1)N(Cc1ccco1)Cc1cccs1	-19.9	7*	i	i	i	119.5*	0.363*	90.7%*	189.5%*
O=C(NC(=S)Nc1ccccc1N1CCCCC1)c1ccc(-c2cccc([N+](=O)[O-])c2)o1	-8.7	i	i	i	i	/	/	/	/
CCN=C(NCC)SC1CC(=O)N(c2cccc(OC)c2)C1=O (stereo not given)	-22.9	11*	i	i	i	63.5*	0.435	70.7%*	62.5%*
O=C1C[C@@H]2c3c(cccc3CN1Cc1ccc(Cl)cc1)C[C@@H](O)[C@H]2O	/	/	/	/	i	/	/	/	/
Cc1cccc(-c2cc(C(=O)Nc3ccc4c(c3)OCCO4)c3ccccc3n2)c1	-10.4	9*	i	i	i	77.5*	0.388	116.3%*	93.0%*
Cc1ccc(NC2=CC(=O)CC(c3ccco3)C2)c(N)c1 (stereo not given)	-8.5	i	i	i	i	/	/	/	/
CCCc1c(-c2ccc(O)cc2)nn(-c2ccc(O)cc2)c1-c1ccc(O)cc1	-35.6	13*	i	i	-8.97*	146.5*	0.254*	i	+
SMILES	hERG rescue	KCNQ1 block	KCNQ1 act	KCNK9 inh	KCNK3 block	KCNQ1 block val	CHO KCNQ1 ctr	KCNQ2 inh	KCNQ1-KCNE1 inh	others
COc1ccc(C)cc1NC(=O)CCCN1C(=S)NC(C)(C)CC1C (stereo not given)	-11.9	6*	i	i	i	0.0	0.482	i	i
Cc1cccc(N2C(=O)c3cccc4c(N(C)CCO)ccc(c34)C2=O)c1	-17.2	7*	i	i	i	121.5*	0.25*	i	i
O=C(CSc1cn[nH]n1)Nc1nc2ccccc2s1	-10.4	i	i	i	i	/	/	/	/
Cc1cc(NC2CCCCC2)nc(NCc2ccccc2)n1	-36.2	14*	i	i	i	182.5*	0.317*	120.3%*	168.5%*
O=C(Nc1ccc(C(F)(F)F)cc1)c1ccc2nc[nH]c2c1	-18.4	6*	i	i	i	78.0*	0.491	86.3%*	i
Cc1cc(-c2nc3cc(F)ccc3s2)ccc1N	/	/	/	/	i	/	/	/	/
CC(C)CC(CO)N1CCN(C(=O)c2ccc(Cl)c(Cl)c2)CCC1=O (stereo not given)	-3.3	i	i	i	i	/	/	/	/
Cc1cccc(OCCC(=O)Nc2ccc(F)c(F)c2)c1	7.8*	8*	i	i	i	28.5*	0.543	74.3%*	i
CCCCn1c(SCC(=O)OCC)nc2c(sc(=S)n2-c2ccccc2OC)c1=O	-2.9	i	i	i	i	/	/	/	/
Cc1ccc([N+](=O)[O-])cc1NC(=O)Nc1onc(C)c1C	-14.1	i	i	i	i	/	/	/	/
CCn1c(=NC(=O)C2COc3ccccc3O2)sc2c(C)ccc(OC)c21 (stereo not given)	-15.6	7*	i	-7.99*	i	85.0*	0.395	110.3%*	121.0%*
